Reference: ChEMBL document CHEMBL1156720, “Synthesis and antimicrobial activity of dermaseptin S1 analogues” (Bioorg Med Chem, 2008)
≈ marks a conversion by molar mass, not a printed value. Where “and” joins values, the source holds several entries; their conditions need not be identical. Identical values can stand only once. Square brackets hold non-standard residues; d marks the D form. Peptide text beside a SMILES is read from it. 1Nal = N[C@@H](Cc1cccc2ccccc12)C(=O)O; 2Nal = N[C@@H](Cc1ccc2ccccc2c1)C(=O)O; hPhe = N[C@@H](CCc1ccccc1)C(=O)O

Key:
[1] = test system: Staphylococcus aureus; assay: Antibacterial activity against Staphylococcus aureus Cowan 1 NCTC 8530 after 24 hrs by microdilution serial twofold assay; assay type: functional; conditions: Cowan 1, 24 h
Outline: (§1)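 Bacteria grown in static culture at 37 °C in Mueller Hinton broth and diluted to 5 × 10⁵ CFU/mL. Peptides were tested by twofold serial microdilution starting from 100 μg/mL, with peptide-free control wells. The MIC was the lowest concentration with no rise in turbidity after overnight incubation at 37 °C. Values are means of at least two independent experiments run in duplicate.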

[2] = test system: Staphylococcus aureus; assay: Antibacterial activity against Staphylococcus aureus ATCC 6538P after 24 hrs by microdilution serial twofold assay; assay type: functional
[3] = test system: Staphylococcus aureus; assay: Antibacterial activity against Staphylococcus aureus Cowan 1 NCTC 8530 after 3 hrs by microdilution serial twofold assay; assay type: functional; conditions: Cowan 1, 3 h, read-out: LD50 (the source's name)
Outline: (§2)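 Mueller Hinton Broth static cultures grown at 37 °C and diluted to 5 × 10⁵ CFU/mL. Peptides were tested by twofold serial microdilution starting from 100 μg/mL in a final volume of 200 μL, with peptide-free controls. After 3 h incubation, cultures were serially 10-fold diluted in PBS and plated on Mueller Hinton Agar. Counts were taken after 24 h at 37 °C. Value is the dose giving 50% bacterial lethality.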

[4] = test system: Bacillus subtilis; assay: Antibacterial activity against Bacillus subtilis ATCC 9466 after 24 hrs by microdilution serial twofold assay; assay type: functional; conditions: ATCC 9466, 24 h
[5] = test system: Candida albicans; assay: Antifungal activity against wild type Candida albicans by broth microdilution method; assay type: functional
Outline: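 Wild-strain yeast was tested in triplicate by broth microdilution following NCCLS recommendations. The MIC was the lowest peptide concentration with no increase in turbidity after overnight incubation at 37 °C.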

[6] = test system: Pseudomonas aeruginosa; assay: Antibacterial activity against Pseudomonas aeruginosa ATCC 15442 after 24 hrs by microdilution serial twofold assay; assay type: functional; conditions: ATCC 15442, 24 h
[7] = test system: Escherichia coli; assay: Antibacterial activity against Escherichia coli HB101 after 3 hrs by microdilution serial twofold assay; assay type: functional; conditions: HB101, 3 h, read-out: LD50 (the source's name); outline: as §2
[8] = test system: Escherichia coli; assay: Antibacterial activity against Escherichia coli HB101 after 24 hrs by microdilution serial twofold assay; assay type: functional; conditions: HB101, 24 h; outline: as §1
[9] = test system: Pseudomonas aeruginosa; assay: Antibacterial activity against multi drug-resistant Pseudomonas aeruginosa after 24 hrs by microdilution serial twofold assay; assay type: functional
Outline: (§3)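 Mueller Hinton Broth cultures grown statically at 37 °C and diluted to 5 × 10⁵ CFU/mL. Twofold serial microdilution from 100 μg/mL peptide, final volume 200 μL, with peptide-free controls. MIC is the lowest concentration with no turbidity increase after overnight incubation at 37 °C. Means come from at least two independent experiments run in duplicate.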

[10] = test system: Burkholderia cepacia; assay: Antibacterial activity against Burkholderia cepacia 6/06 after 24 hrs by microdilution serial twofold assay; assay type: functional; outline: as §1
[11] = test system: Stenotrophomonas maltophilia; assay: Antibacterial activity against Stenotrophomonas maltophilia FC after 24 hrs by microdilution serial twofold assay; assay type: functional; outline: as §1
[12] = test system: Staphylococcus aureus; assay: Antibacterial activity against multi drug-resistant Staphylococcus aureus after 24 hrs by microdilution serial twofold assay; assay type: functional; outline: as §3
[13] = Toxicity assessed as hemolytic activity in human red blood cells after 30 mins; assay type: cell-based, Erythrocyte; conditions: read-out: HD50
Outline: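 Serially diluted peptides were incubated with 10⁸ washed human RBC (100 µL) for 30 min at 37 °C with agitation. After centrifugation at 900g for 10 min, haemoglobin in the supernatant was read at 550 nm. Distilled water gave maximal lysis. HC₅₀ is the mean from at least two independent experiments run in triplicate.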

[14] = test system: Leishmania major; assay: Antileishmanial activity against Leishmania major MHOM/IL/67/JERICHO-2 after 24 hrs by dye exclusion method; assay type: functional
Outline: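 Promastigotes were grown at 25 °C in medium 199 with 20% heat-inactivated FCS, penicillin/streptomycin, L-glutamine, HEPES, adenine, hemin and biotin. They were resuspended at 5 × 10⁵ viable cells/mL and exposed to serial peptide dilutions at 25 °C with agitation. Viability was counted by trypan blue exclusion in a haemocytometer.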

[15] = test system: Leishmania major; assay: Antileishmanial activity against Leishmania major MHOM/IL/67/JERICHO-2 assessed as protozoal viability after 24 hrs by dye exclusion method; assay type: functional
Outline: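 Promastigotes grown at 25 °C in supplemented medium 199 containing 20% heat-inactivated FCS, then resuspended at 5 × 10⁵ viable/mL with serially diluted peptides. After 24 h at 25 °C with agitation, viable cells were counted by haemocytometer using trypan blue exclusion. LC₅₀ is the 50% survival reduction versus an untreated culture, fitted by nonlinear regression. Run in triplicate.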

Row | Molecule | MIC [1] | MIC [2] | LC50 [3] | MIC [4] | MIC [5] | MIC [6] | LC50 [7] | MIC [8] | MIC [9] | MIC [10] | MIC [11] | MIC [12] | HC50 at 0.5 h [13] | MIC [14] | LC50 [15]
1 | CSCC[C@H](NC(=O)[C@@H](NC(=O)CNC(=O)[C@H](CC(C)C)NC(=O)[C@H](CCCCN)NC(=O)[C@H](CCCCN)NC(=O)[C@H](CC(C)C)NC(=O)[C@H](CCSC)NC(=O)[C@@H](NC(=O)[C@H](CCCCN)NC(=O)[C@H](Cc1cccc2ccccc12)NC(=O)[C@H](CC(C)C)NC(=O)[C@H](C)N)[C@@H](C)O)[C@@H](C)O)C(=O)N[C@@H](C)C(=O)N[C@@H](CC(C)C)C(N)=O (H-AL[1Nal]KTMLKKLGTMAL-NH2) | 11.5 µM (≈ 19.7 µg/mL) | 2.8 µM (≈ 4.8 µg/mL) | 2.4 µM | 11.2 µM (≈ 19.2 µg/mL) | 11.2 µM (≈ 19.2 µg/mL) | 5.6 µM (≈ 9.61 µg/mL) | 0.9 µM | 2.8 µM (≈ 4.8 µg/mL) | 11.2 µM (≈ 19.2 µg/mL) | 25 µM (≈ 42.9 µg/mL) | 22.5 µM (≈ 38.6 µg/mL) | 22.5 µM (≈ 38.6 µg/mL) | 75 µM |  | 
2 | CSCC[C@H](NC(=O)[C@@H](NC(=O)CNC(=O)[C@H](CC(C)C)NC(=O)[C@H](CCCCN)NC(=O)[C@H](CCCCN)NC(=O)[C@H](CC(C)C)NC(=O)[C@H](CCSC)NC(=O)[C@@H](NC(=O)[C@H](CCCCN)NC(=O)[C@H](Cc1ccc2ccccc2c1)NC(=O)[C@H](CC(C)C)NC(=O)[C@H](C)N)[C@@H](C)O)[C@@H](C)O)C(=O)N[C@@H](C)C(=O)N[C@@H](CC(C)C)C(N)=O (H-AL[2Nal]KTMLKKLGTMAL-NH2) | 11.5 µM (≈ 19.7 µg/mL) | 2.8 µM (≈ 4.8 µg/mL) | 2.5 µM | 5.6 µM (≈ 9.61 µg/mL) | 11.2 µM (≈ 19.2 µg/mL) | 5.6 µM (≈ 9.61 µg/mL) | 0.9 µM | 2.8 µM (≈ 4.8 µg/mL) | 11.2 µM (≈ 19.2 µg/mL) | 25 µM (≈ 42.9 µg/mL) | 25 µM (≈ 42.9 µg/mL) | > 25 µM | > 100 µM |  | 
3 | CSCC[C@H](NC(=O)[C@@H](NC(=O)CNC(=O)[C@H](CC(C)C)NC(=O)[C@H](CCCCN)NC(=O)[C@H](CCCCN)NC(=O)[C@H](CC(C)C)NC(=O)[C@H](CCSC)NC(=O)[C@@H](NC(=O)[C@H](CCCCN)NC(=O)[C@H](CCc1ccccc1)NC(=O)[C@H](CC(C)C)NC(=O)[C@H](C)N)[C@@H](C)O)[C@@H](C)O)C(=O)N[C@@H](C)C(=O)N[C@@H](CC(C)C)C(N)=O (H-AL[hPhe]KTMLKKLGTMAL-NH2) | 46.8 µM (≈ 78.6 µg/mL) | 5.8 µM (≈ 9.74 µg/mL) | 9.3 µM | 23 µM (≈ 38.6 µg/mL) | 5.8 µM (≈ 9.74 µg/mL) | > 46 µM | 3 µM | 11.7 µM (≈ 19.6 µg/mL) | 46 µM (≈ 77.2 µg/mL) | 23 µM (≈ 38.6 µg/mL) | 23 µM (≈ 38.6 µg/mL) | > 46 µM | > 100 µM |  | 
4 | CSCC[C@H](NC(=O)[C@@H](NC(=O)CNC(=O)[C@H](CC(C)C)NC(=O)[C@H](CCCCN)NC(=O)[C@H](CCCCN)NC(=O)[C@H](CC(C)C)NC(=O)[C@H](CCSC)NC(=O)[C@@H](NC(=O)[C@H](CCCCN)NC(=O)[C@H](Cc1cccc2ccccc12)NC(=O)[C@H](CC(C)C)NC(=O)[C@H](C)NC(=O)[C@@H](N)CCCCN)[C@@H](C)O)[C@@H](C)O)C(=O)N[C@@H](C)C(=O)N[C@@H](CC(C)C)C(N)=O (H-KAL[1Nal]KTMLKKLGTMAL-NH2) | 5.1 µM (≈ 9.4 µg/mL) | 1.3 µM (≈ 2.4 µg/mL) | 0.8 µM | 5.2 µM (≈ 9.59 µg/mL) | 10.5 µM (≈ 19.4 µg/mL) | 2.6 µM (≈ 4.79 µg/mL) | < 0.8 µM | 1.2 µM (≈ 2.21 µg/mL) | 10.5 µM (≈ 19.4 µg/mL) | 42 µM (≈ 77.4 µg/mL) | 21 µM (≈ 38.7 µg/mL) | 21 µM (≈ 38.7 µg/mL) | 80 µM |  | 
5 | H-ALFKTMLKKLGTMAL-NH2 | > 47.1 µM | 23 µM | 16.7 µM | 23 µM | 5.8 µM | > 46 µM | 4.5 µM | 23.5 µM | > 46 µM | > 46 µM | > 46 µM | > 46 µM | > 100 µM |  | 
6 | H-ALHKTMLKKLGTMAL-NH2 | > 44.9 µM | > 45 µM | > 44.9 µM | > 45 µM | > 45 µM | > 45 µM | > 44.9 µM | > 44.9 µM | > 45 µM | > 45 µM | > 45 µM | > 45 µM | > 100 µM |  | 
7 | H-ALLKTMLKKLGTMAL-NH2 | > 47.9 µM | 24 µM | 12 µM | 24 µM | 12 µM | > 48 µM | 6 µM | 23.9 µM | > 48 µM | > 48 µM | > 48 µM | > 48 µM | > 100 µM |  | 
8 | H-ALWKTMLKKLGT-NH2 | > 54 µM |  | 54 µM |  |  |  | 54 µM | > 54 µM |  |  |  |  | > 100 µM | 100 µg/mL and 54.2 µM | 50 µg/mL and 27.1 µM
9 | H-ALWKTMLKKLGTM-NH2 | > 50.6 µM |  | 50.6 µM |  |  |  | 22.7 µM | 50.6 µM |  |  |  |  | > 100 µM | 100 µg/mL and 50.6 µM | 50 µg/mL and 25.3 µM
10 | H-ALWKTMLKKLGTMA-NH2 | > 48.8 µM |  | 28.3 µM |  |  |  | 20.5 µM | 48.8 µM |  |  |  |  | > 100 µM | 100 µg/mL and 48.8 µM | 50 µg/mL and 24.4 µM
11 | H-ALWKTMLKKLGTMAL-NH2 | 11.5 µM | 5.7 µM | 2.7 µM | 5.7 µM | 23.7 µM | > 47 µM | 1.4 µM | 2.9 µM | > 47 µM | 23.7 µM | > 45 µM | > 47 µM | > 100 µM | 50 µg/mL and 22.8 µM | 19 µg/mL and 8.7 µM
12 | H-ALWKTMLKKLGTMALHAGK-NH2 | 35.9 µM |  | 10.7 µM |  |  |  | < 1.8 µM | 3.6 µM |  |  |  |  | > 100 µM | 50 µg/mL and 17.9 µM | 22 µg/mL and 7.9 µM
13 | H-ALWKTMLKKLGTMALHAGKAALGAAADTI-NH2 | 2.7 µM |  | < 1.5 µM |  |  |  | 2.2 µM | 2.7 µM |  |  |  |  | > 100 µM | 25 µg/mL and 6.1 µM | 9.6 µg/mL and 2.3 µM
14 | H-ALYKTMLKKLGTMAL-NH2 | > 46.7 µM | > 45 µM | > 46.7 µM | > 45 µM | > 45 µM | > 45 µM | > 46.7 µM | > 46.7 µM | > 45 µM | > 45 µM | > 45 µM | > 45 µM | > 100 µM |  | 
15 | H-KALWKTMLKKLGTMAL-NH2 | 20.8 µM | 2.6 µM | 2.7 µM | 21 µM | 10.1 µM | 5.2 µM | < 0.8 µM | 2.6 µM | 21 µM | 42 µM | 21 µM | > 42 µM | > 100 µM |  | 
